Entries after “also recorded” stand apart in the source; their conditions may differ.
What was measured:
[1] = system: MC65 Tet-Off cells (Aβ expressed); assay: Protection against Aβ toxicity in MC65 Tet-Off cells; format: cell-based, human; conditions: any concentration of rotenone; data not shown
Outline: (§1)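 MC65 human neuroblastoma cells in high-glucose DMEM with 10% FBS, 1 mM pyruvate and nonessential amino acids, 5% CO2, 37 °C. Tet-Off (Aβ expressed) cells got test compound at 2 nM–5 μM, optionally after 30 min pretreatment with 32 nM rotenone. Tet-On cells got vehicle or 32 nM rotenone. Viability at 3 days by MTT: 0.25 mg/ml, 4 h at 37 °C, solubilised in HCl/isopropanol, read at 570 nm. Tet-On vehicle set as 100%.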

MC65 Tet-On cells [2] = assay: Cytotoxicity in MC65 Tet-On cells; format: cell-based, human; conditions: 32 nM rotenone
Outline: as §1

[3] = system: mitochondrial complex I (mtCI); assay: mtCI activity in isolated brain mitochondria; format: biochemical, mouse; conditions: 1 μM rotenone
Outline: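 Mouse brain mitochondria isolated by differential centrifugation (5900×g 4 min, then 12,000×g 10 min, 4 °C) in mannitol/sucrose/HEPES-Tris/EGTA medium, pH 7.4, with BSA and 0.02% digitonin. Complex I activity measured spectrophotometrically at 25 °C as oxidation of 0.15 mM NADH at 340 nm. Buffer: sucrose/Tris-HCl pH 7.5/KCl with 10 μM cytochrome c, 40 μg/ml alamethicin and 1 mM MgCl2.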

MC65 Tet-On cells [4] = assay: Real-time respirometry; format: cell-based, human
SH-SY5Y APPSWE cells = assay: Mitochondrial stress test; format: cell-based, human; conditions: rotenone 256 nM
Outline: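 For SH-SY5Y cells stably expressing APPSWE, cells were held 1 h at 37 °C without CO2 in XF DMEM pH 7.4 (1 mM pyruvate, 2 mM glutamine, 10 mM glucose). OCR was recorded basally, then after oligomycin A and FCCP (each titrated over 0.5–3 μM) and 0.5 μM rotenone plus 0.5 μM antimycin A. Hoechst (5 μM final) was used for cell-count normalisation. SRC = maximal minus basal OCR.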

C=C(C)[C@H]1Cc2c(ccc3c2O[C@@H]2COc4cc(OC)c(OC)cc4[C@@H]2C3=O)O1 [rotenone]
Protection against Aβ toxicity [1]: did not protect | Cytotoxicity (MC65 Tet-On cells [2]): show no toxicity; also recorded: did not induce cell death | mtCI inhibition (in words) [3]: complete inhibition; also recorded: completely inhibits | Reduction of OCR (MC65 Tet-On cells [4]; 32 nM rotenone, within 30 min): 50% | Effect on respiration (MC65 Tet-On cells [4]; kinetic injection): immediately blocked respiration | Spare respiratory capacity (SRC) (SH-SY5Y APPSWE cells): did not improve SRC

From article PMC12466149 (eBioMedicine, 2025)
